Only some compounds are listed: those with a hit (about 3.5% of all), similar ones and a draw of the others.
RGS4 pot: RGS4 potentiators or activators, primary screen, cell-based, HEK293 M3R inducible RGS4, calcium flux; carbachol calcium flux Fluo4; hits give low values; B-score at 10 µM; hit rate 0.92% among 310,000; AID 463111, 2010;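 active = B-score of the integrated calcium signal more than 4 SD below the library mean, with starting fluorescence not abnormally high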;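 note: negative B-score means reduced calcium response which marks RGS4 activation or potentiation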
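test system = HEK293 cells with stable M3R and inducible RGS4 | schedule = recording 10 s baseline at 1 Hz, 100 s post-agonist | technique = Fluo4-AM (2 µM) calcium-flux fluorescence, kinetic read | measure = Agonist-evoked peak-minus-minimum fluorescence over baseline, integrated ratio, B score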
MrgX1 antag: antagonists of human MrgX1 receptor, primary screen, HEK293 cells, Fluo-4 calcium flux; BAM8-22 antagonism; hits give low values; hit rate 1.3% among 310,000; B-score at 10 µM;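 active = calcium-response B-score plate-corrected more than 3 library SD below zero, starting fluorescence within 5 deviations, no agonist response on first addition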;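 note: peak minus trough fluorescence over baseline after final BAM8-22 challenge near maximal dose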
Target sequence (Q96LB2 whole entry, looked up): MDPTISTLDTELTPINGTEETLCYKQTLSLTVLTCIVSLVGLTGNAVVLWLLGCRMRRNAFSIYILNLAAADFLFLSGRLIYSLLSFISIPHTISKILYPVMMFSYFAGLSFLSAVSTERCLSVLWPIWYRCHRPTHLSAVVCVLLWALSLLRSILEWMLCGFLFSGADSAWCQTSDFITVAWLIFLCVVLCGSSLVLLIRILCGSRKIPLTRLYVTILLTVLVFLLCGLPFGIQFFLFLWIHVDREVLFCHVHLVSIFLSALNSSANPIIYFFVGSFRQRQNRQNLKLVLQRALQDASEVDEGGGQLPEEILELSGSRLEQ
MrgX1 allo act: positive allosteric modulators of MrgX1, primary screen, HEK293 cells, Fluo-4 calcium flux; FDSS; hits give high values; B-score at 10 µM; hit rate 0.63% among 310,000;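 active = plate-corrected calcium response at least 3 library SD above typical, normal starting fluorescence, not activating the receptor alone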;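 note: compound read alongside a low EC10 to EC30 dose of BAM8-22 agonist; peak minus trough fluorescence over baseline measured at the second addition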
MrgX1 agonist: agonists of human MrgX1 receptor, primary screen, HEK293 cells, Fluo-4 calcium flux; Mas-related G-protein coupled receptor member X1 (Homo sapiens), Q96LB2; Fluo-4 calcium fluorescence, agonist mode; hits give high values; B-score at 10 µM; hit rate 0.44% among 310,000; AID 588627, 2011;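 active = calcium response B-score plate-corrected fluorescence ratio at least 3 library SD, with starting fluorescence B-score inside 5 SD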
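Material: MrgX1-expressing HEK293 cells / Dosing: compound as first of three additions / Incubation: overnight seeding, then 1 h dark dye loading / Signal: Fluo-4 NW calcium fluorescence / Evaluation: B-scored fluorescence response ratio / Benchmarks: positive and negative control wells on each plate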
RGS4 inh: RGS4 inhibitors, primary screen, cell-based, HEK293 M3R inducible RGS4, calcium flux. AID 463165, 2010. Fluo-4 calcium flux; hits give high values; triggered by carbachol at its EC20. B-score at 10 µM. Regulator of G-protein signaling 4 (Homo sapiens), P49798. hit rate 0.45% among 310,000;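 active = B-score, a plate-corrected calcium signal, over three deviations above library mean, with baseline fluorescence within five deviations of library mean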;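 note: RGS4 expression induced by doxycycline in cells with stable M3 receptor; B-score is computed from the integrated fluorescence ratio over baseline after carbachol; higher B-score means a larger calcium signal and so more RGS4 inhibition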
Target sequence (P49798 whole entry, looked up): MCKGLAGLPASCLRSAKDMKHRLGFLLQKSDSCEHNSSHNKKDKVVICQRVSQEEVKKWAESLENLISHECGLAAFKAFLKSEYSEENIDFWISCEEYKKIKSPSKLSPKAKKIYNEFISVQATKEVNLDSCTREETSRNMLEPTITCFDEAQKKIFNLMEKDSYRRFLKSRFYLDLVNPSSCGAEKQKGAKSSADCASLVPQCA
MrgX1 ag reconf: MrgX1 receptor agonists, duplicate retest, confirmation, HEK293 cells, Fluo-4 calcium flux. shares compounds with MrgX1 agonist. Fluo-4 calcium fluorescence, FDSS. activation, % at 10 µM. hit rate 78% among 600. AID 602412, 2012;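 active = calcium signal rise, corrected for plate position, at least 3 library SD high, with starting brightness within 5 such deviations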
HEK293 Ca flux: nonspecific calcium signal in parental HEK293, confirmation, counter-screen for MrgX1 antagonist project, parental HEK293 cells, Fluo-4 calcium flux | AID 624111, 2012 | fluorescence ratio F(max-min)/F0 at 10 µM | Fluo-4 calcium fluorescence, FDSS | shares compounds with MrgX1 antag | hit rate 2% among 4,000;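 active = duplicate-averaged calcium fluorescence ratio at least three times the standard deviation of buffer wells, a nonspecific response in parental cells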
HEK293 Ca counter: calcium response in parental HEK293 cells, primary screen, counter-screen for MrgX1 allosteric activator project, cell-based, Fluo-4 calcium flux, duplicate; shares compounds with MrgX1 antag; Fluo-4 fluorescence ratio; hits give high values; fluorescence ratio F(max-min)/F0 at 10 µM; hit rate 0.4% among 4,000;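 active = calcium fluorescence ratio, averaged over duplicates, at least 3 SD of the buffer-well ratio, meaning a nonspecific response in receptor-free cells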;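 note: untransfected parental HEK293 lacking MrgX1 used as counterscreen for MrgX1 allosteric activators; fluorescence change taken during the second addition on a kinetic imager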
HEK293 Ca cntr2: calcium response in parental HEK293 cells, primary screen, counter-screen for MrgX1 agonist project, cell-based, Fluo-4 calcium flux, duplicate, agonist mode; shares compounds with MrgX1 antag; Fluo-4 calcium fluorescence (FDSS); hits give high values; fluorescence ratio F(max-min)/F0 at 10 µM; hit rate 8.7% among 4,000;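 active = calcium fluorescence ratio at least three times the spread of buffer wells, meaning a non-specific response in parental cells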
* marks the source's active call; other numbers are inactive results; i = inactive; · = no result shown.

SMILES | RGS4 pot | MrgX1 antag | MrgX1 allo act | MrgX1 agonist | RGS4 inh | MrgX1 ag reconf | HEK293 Ca flux | HEK293 Ca counter | HEK293 Ca cntr2
Cc1sc2ncnc(N(C)C3CCCCC3)c2c1C | i | i | i | 37.8* | i | i | i | i | i
CCOC(=O)CC(=O)CSc1nc(-c2cccnc2)ccc1C#N | i | i | i | 36.6* | i | 274.7%* | i | i | 65.7*
O=Cc1cn(CC(O)Cn2cc(C=O)c3ccccc32)c2ccccc12 | i | i | i | i | i | · | · | · | ·
COc1ccccc1C(=O)Nc1ccccc1SC(=O)c1ccccc1OC | i | i | i | i | i | · | · | · | ·
Cc1cc(N2CCCCC2)nc(N)n1 | i | i | i | 101* | i | 519.8%* | i | i | 123*
O=C(Nc1cccc2ccccc12)NC1CCCCC1O (configuration not stated) | i | i | i | i | i | · | · | · | ·
COc1ccc(N=Cc2c(O)c3ccccc3n2C(C)=O)cc1 | i | i | i | 61.6* | i | 583.2%* | i | i | 110*
Cc1nonc1CC(=O)N1CCCC(C(=O)c2ccc(Cl)cc2)C1 (configuration not stated) | i | i | i | i | i | · | · | · | ·
CCOc1ccc(C(C)=O)cc1CN1c2ccc(S(N)(=O)=O)cc2CC1C (configuration not stated) | i | i | i | i | i | · | · | · | ·
O=C1c2cccnc2C(=O)N1Cc1ccc(S(=O)(=O)N2CCN(c3ccccc3)CC2)cc1 | i | i | i | i | i | · | · | · | ·
O=C(CC1NC(=O)NC1=O)Nc1ccc(Cl)cc1 (configuration not stated) | i | i | i | i | i | · | · | · | ·
NC(N)=NS(=O)(=O)c1ccc(NC(=S)NC(=O)c2ccc3c(c2)OCO3)cc1 | i | i | i | i | i | · | · | · | ·
Cc1ccc(OCC(=O)N2CCc3ccccc3C2)cc1 | i | i | i | i | i | · | · | · | ·
CCNc1nc(NC(C)C)nc(N(C#N)Cc2ccccc2)n1 | i | i | i | 42.1* | i | 184.7%* | i | i | i
CCCCCCCC1CC(CSC(=N)N)OC1=O (configuration not stated) | i | i | i | 41* | i | 164.1%* | i | i | i
COC(=O)c1cc(=O)n2c(-c3ccccc3)csc2n1 | i | i | i | i | i | · | · | · | ·
CCn1c(=O)c(C(=O)NNC(=O)c2ccccc2Cl)c(O)c2ccccc21 | i | i | i | 105* | i | 321.9%* | i | i | 77.6*
COc1cc(C(=O)O)ccc1OCc1c(C)noc1C | i | i | i | i | i | · | · | · | ·
Cc1cc2c(c(=O)o1)C(CCC1CCCCC1)C(C#N)=C(N)O2 (configuration not stated) | i | i | i | 28.4* | i | i | i | i | i
O=C(O)Cc1ccc(NC(=O)Nc2ccc3c(c2)OCO3)cc1 | i | i | i | i | i | · | · | · | ·
CS(=O)(=O)c1nc(-c2ccccc2)cc(C(F)(F)F)n1 | i | i | i | 37.6* | i | 183.6%* | i | i | i
O=C(OCc1cc2ccccc2[nH]c1=O)c1cccs1 | i | i | i | 38.2* | i | i | i | i | i
NC(=O)c1ccc(-n2nnnc2SCC(=O)Nc2ccccc2F)cc1 | i | i | i | i | i | · | · | · | ·
O=C(Nc1ccc2oc(-c3ccccc3Cl)nc2c1)c1ncn[nH]1 | i | i | i | 55.1* | i | i | i | i | i
CC(NC(=O)C1CSC2(C)CCC(=O)N12)c1ccccc1Cl (configuration not stated) | i | i | i | i | i | · | · | · | ·
SMILES | RGS4 pot | MrgX1 antag | MrgX1 allo act | MrgX1 agonist | RGS4 inh | MrgX1 ag reconf | HEK293 Ca flux | HEK293 Ca counter | HEK293 Ca cntr2
O=S(=O)(NCC(c1cccs1)N1CCc2ccccc2C1)c1ccccc1 (configuration not stated) | i | i | i | i | i | · | · | · | ·
CC(/C=N/NC(=O)Cc1cccs1)=C\c1ccccc1 | i | i | i | i | i | · | · | · | ·
COC(=O)N1CCCc2cc(C)ccc21 | i | i | i | i | i | · | · | · | ·
CCCCn1c(N)c(N(CCOC)C(=O)COC(=O)/C=C/c2ccc(Br)cc2)c(=O)[nH]c1=O | i | i | i | i | i | · | · | · | ·
CCc1ccccc1N(CC(=O)N1CCc2ccccc2C1)S(C)(=O)=O | i | i | i | i | i | · | · | · | ·
Cc1cc(=O)[nH]c(SCC(=O)Nc2ccc(Br)cc2)c1C#N | i | i | i | 72.4* | i | 375.1%* | i | i | 83.5*
Cn1c(=O)c(C(=O)NNC(=O)c2ccccc2F)c(O)c2ccccc21 | i | i | i | 65.3* | i | 404.8%* | i | i | 70.8*
CCOC(=O)c1cnn2c(C)cc(-c3ccc(F)cc3)nc12 | i | i | i | 26.4* | i | i | i | i | i
CC1(c2ccc(OC(F)F)cc2)NC(=O)N(CC(=O)Nc2cccnc2Cl)C1=O (configuration not stated) | i | i | i | 33.4* | i | 136.8%* | i | i | 47*
O=c1c2cc(Cl)ccc2nc(-c2ccc([N+](=O)[O-])cc2)n1O | i | i | i | 72.4* | i | 269.6%* | i | i | 63.2*
CC(/C=C1\SC(=S)N(NC(=O)c2ccc(C)cc2)C1=O)=C\c1ccccc1 | i | i | i | i | i | · | · | · | ·
COc1ccc(N=Cc2sc(O)c3ccccc23)cc1 | i | i | i | 44.4* | i | i | 0.575* | i | 121*

Source: PubChem BioAssay
